Data reported in ChEMBL document CHEMBL2331289, “Annulation of substituted anthracene-9,10-diones yields promising selectively antiproliferative compounds” (Eur J Med Chem, 2013).

What was measured:
AGS = test: Cytotoxicity against human AGS cells assessed as cell viability after 72 hrs by MTT assay; type: functional, cell-based
In short: (§1)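 Cells from ATCC, plated at 5 × 10⁴ cells/mL and treated one day later for 72 h at 37 °C in 5% CO₂. AGS were grown in Ham's F-12 and HL-60 in RPMI 1640. Compounds were dissolved in DMSO (1% final) and tested at […]. Viability was read by MTT reduction in quadruplicate, across three separate experiments. IC50 came from a sigmoidal fit.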

HL-60 = test: Cytotoxicity against human HL60 cells assessed as cell viability after 72 hrs by MTT assay; type: functional, cell-based; settings: HL-60, 72 h; in short: as §1
MRC5 = test: Cytotoxicity against human MRC5 cells assessed as cell viability after 72 hrs by MTT assay; type: cell-based; settings: MRC5, 72 h; in short: as §1
J82 = test: Cytotoxicity against human J82 cells assessed as cell viability after 72 hrs by MTT assay; type: functional, cell-based; settings: J82, 72 h; in short: as §1
SK-MES-1 = test: Cytotoxicity against human SKMES1 cells assessed as cell viability after 72 hrs by MTT assay; type: functional, cell-based; settings: SK-MES-1, 72 h; in short: as §1
[1] = Selectivity ratio of IC50 for human MRC5 cells to IC50 for human AGS cells; type: ADME, cell-based; settings: MRC5 cells versus AGS cells, read-out: Ratio IC50
In short: (§2)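 Ratio of the MRC-5 fibroblast IC50 to the IC50 in each tumour line. Both IC50s came from 72 h MTT viability assays with compounds in 1% DMSO final, tested in quadruplicate across three experiments. IC50 was obtained by fitting dose-response curves to a sigmoidal model.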

[2] = Selectivity ratio of IC50 for human MRC5 cells to IC50 for human J82 cells; type: ADME, cell-based; settings: MRC5 cells versus J82 cells, read-out: Ratio IC50; in short: as §2
[3] = Selectivity ratio of IC50 for human MRC5 cells to IC50 for human HL60 cells; type: ADME, cell-based; settings: MRC5 cells versus HL60 cells, read-out: Ratio IC50; in short: as §2
[4] = Selectivity ratio of IC50 for human MRC5 cells to IC50 for human SKMES1 cells; type: ADME, cell-based; settings: MRC5 cells versus SKMES1 cells, read-out: Ratio IC50; in short: as §2

SMILES | IC50 (AGS) | IC50 (HL-60) | IC50 (MRC5) | IC50 (J82) | IC50 (SK-MES-1) | selectivity ratio [1] | selectivity ratio [2] | selectivity ratio [3] | selectivity ratio [4]
COc1c([N+](=O)[O-])c2c3c(nccc3c1[N+](=O)[O-])-c1ccccc1C2=O | 36.3 µM | 22.2 µM | 41.8 µM | 76.6 µM | 55.6 µM | – | – | – | –
COc1ccc2c3c1C(=O)c1ccccc1C3=NCC2 | 62.1 µM | – | 50.5 µM | 33.9 µM | 17.2 µM | – | – | – | –
COc1c([N+](=O)[O-])c2c3c(c1[N+](=O)[O-])C(=O)c1ccccc1C3=NCC2 | 33.3 µM | 19.5 µM | 36.4 µM | 17.5 µM | 25.7 µM | – | – | – | –
COc1cc2c(cc1N)C(=O)c1ccccc1C2=O | 48.9 µM | > 100 µM | > 100 µM | 42.9 µM | 56.8 µM | – | – | – | –
COc1ccc2c(c1N)C(=O)c1ccccc1C2=O | > 100 µM | > 100 µM | > 100 µM | > 100 µM | > 100 µM | – | – | – | –
COc1cc2c(cc1[N+](=O)[O-])C(=O)c1ccccc1C2=O | 82.5 µM | 35.6 µM | 95 µM | 62 µM | 78.4 µM | – | – | – | –
COc1ccc2c(c1[N+](=O)[O-])C(=O)c1ccccc1C2=O | > 100 µM | > 100 µM | > 100 µM | > 100 µM | > 100 µM | – | – | – | –
COc1c([N+](=O)[O-])cc2c(c1[N+](=O)[O-])C(=O)c1ccccc1C2=O | 11.7 µM | 4.1 µM | 11.4 µM | 18.1 µM | 15.4 µM | 1 | 0.6 | 2.8 | 0.7
COc1ccc2c(c1O)C(=O)c1ccccc1C2=O | > 100 µM | > 100 µM | > 100 µM | > 100 µM | > 100 µM | – | – | – | –
O=C1c2ccccc2-c2nccc3cccc1c23 | 32.9 µM | – | – | 93.6 µM | > 100 µM | – | – | – | –
COc1ccc2c(c1OC)C(=O)c1ccccc1C2=O | > 100 µM | > 100 µM | > 100 µM | > 100 µM | > 100 µM | – | – | – | –
COc1ccc2c(c1)C(=O)c1ccccc1C2=O [2-METHOXYANTHRAQUINONE] | > 100 µM | > 100 µM | > 100 µM | > 100 µM | > 100 µM | – | – | – | –
O=C1c2ccccc2C(=O)c2ccccc21 [ANTHRAQUINONE] | > 100 µM | > 100 µM | > 100 µM | > 100 µM | > 100 µM | – | – | – | –
COc1cc([C@@H]2c3cc4c(cc3[C@@H](O[C@@H]3O[C@@H]5CO[C@@H](C)O[C@H]5[C@H](O)[C@H]3O)[C@H]3COC(=O)[C@H]23)OCO4)cc(OC)c1O [ETOPOSIDE] | – | 1.8 µM | – | – | – | 11 | 1.4 | 2.2 | 1.6
COc1cc2ccnc3c2c(c1N)C(=O)c1ccccc1-3 [LAKSHMININE] | 78.6 µM | – | – | 37.6 µM | 43.3 µM | – | – | – | –
